Measured values: ChEMBL document CHEMBL3046448, “Design and syntheses of novel phthalazin-1(2H)-one derivatives as acetohydroxyacid synthase inhibitors” (J Agric Food Chem, 2006)

Assays:
Chenopodium album [1] = test: Herbicidal activity against Chenopodium album assessed as growth inhibition at 150 g ai/ha applied as post-emergence treatment under green house conditions measured 15 days post compound treatment; type: functional; conditions: 360 h, read-out: GI
Summary of the method: (§1)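 Post-emergence spray on pot-grown dicot weeds at the two-leaf stage in a greenhouse. Clay soil: pH 6.5, 1.6% organic matter, 37.3% clay, CEC 12.1 cmol/kg. Formulation: 100 g/L DMF/TW-80 emulsified concentrate, water-diluted to 150 g ai/ha. Untreated and DMF solvent controls. Visual inhibition rating at 15 days: ++ >80%, + 50-80%, − <50%.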

Amaranthus retroflexus [2] = test: Herbicidal activity against Amaranthus retroflexus assessed as growth inhibition at 150 g ai/ha applied as post-emergence treatment under green house conditions measured 15 days post compound treatment; type: functional; conditions: 360 h, read-out: GI; summary of the method: as §1
Brassica juncea [3] = test: Herbicidal activity against Brassica juncea assessed as growth inhibition at 150 g ai/ha applied as post-emergence treatment under green house conditions measured 15 days post compound treatment; type: functional; conditions: 360 h, read-out: GI; summary of the method: as §1
Setaria viridis [4] = test: Herbicidal activity against Setaria viridis (green foxtail) assessed as growth inhibition at 150 g ai/ha applied as post-emergence treatment under green house conditions measured 15 days post compound treatment; type: functional; conditions: 360 h, read-out: GI
Summary of the method: (§2)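 Monocot weeds grown in pots in a greenhouse and sprayed post-emergence at the one-leaf stage. Clay soil: pH 6.5, 1.6% organic matter, 37.3% clay, CEC 12.1 cmol/kg. Formulation: 100 g/L emulsified concentrate (DMF, TW-80) diluted with water to 150 g ai/ha. Untreated and DMF controls included. Growth inhibition scored visually after 15 days: ++ >80%, + 50-80%, − <50%.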

Digitaria sanguinalis [5] = test: Herbicidal activity against Digitaria sanguinalis (hairy crabgrass) assessed as growth inhibition at 150 g ai/ha applied as post-emergence treatment under green house conditions measured 15 days post compound treatment; type: functional; conditions: 360 h, read-out: GI; summary of the method: as §2
Amaranthus retroflexus [6] = test: Herbicidal activity against Amaranthus retroflexus assessed as growth inhibition at 150 g ai/ha applied as pre-emergence treatment 24 hr after weeds seeds sowing under green house conditions measured 15 days post compound treatment; type: functional; conditions: read-out: GI
Summary of the method: (§3)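 Pre-emergence spray applied 24 h after sowing weeds in pots in a greenhouse. Clay soil: pH 6.5, 1.6% organic matter, 37.3% clay, CEC 12.1 cmol/kg. Formulation: 100 g/L emulsified concentrate (DMF solvent, TW-80 emulsifier) diluted with water to 150 g ai/ha. Untreated and DMF-treated controls. Growth inhibition judged visually at 15 days: ++ >80%, + 50-80%, − <50%.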

Brassica juncea [7] = test: Herbicidal activity against Brassica juncea assessed as growth inhibition at 150 g ai/ha applied as pre-emergence treatment 24 hr after weeds seeds sowing under green house conditions measured 15 days post compound treatment; type: functional; conditions: read-out: GI; summary of the method: as §3
Setaria viridis [8] = test: Herbicidal activity against Setaria viridis (green foxtail) assessed as growth inhibition at 150 g ai/ha applied as pre-emergence treatment 24 hr after weeds seeds sowing under green house conditions measured 15 days post compound treatment; type: functional; conditions: read-out: GI; summary of the method: as §3
Digitaria sanguinalis [9] = test: Herbicidal activity against Digitaria sanguinalis (hairy crabgrass) assessed as growth inhibition at 150 g ai/ha applied as pre-emergence treatment 24 hr after weeds seeds sowing under green house conditions measured 15 days post compound treatment; type: functional; conditions: read-out: GI; summary of the method: as §3
Echinochloa crus-galli [10] = test: Herbicidal activity against Echinochloa crus-galli (barnyard grass) assessed as growth inhibition at 150 g ai/ha applied as post-emergence treatment under green house conditions measured 15 days post compound treatment; type: functional; conditions: 360 h, read-out: GI; summary of the method: as §2
Chenopodium album [11] = test: Herbicidal activity against Chenopodium album assessed as growth inhibition at 150 g ai/ha applied as pre-emergence treatment 24 hr after weeds seeds sowing under green house conditions measured 15 days post compound treatment; type: functional; conditions: read-out: GI; summary of the method: as §3
Echinochloa crus-galli [12] = test: Herbicidal activity against Echinochloa crus-galli (barnyard grass) assessed as growth inhibition at 150 g ai/ha applied as pre-emergence treatment 24 hr after weeds seeds sowing under green house conditions measured 15 days post compound treatment; type: functional; conditions: read-out: GI; summary of the method: as §3
[13] = target: T1, Acetolactate synthase, chloroplastic (Arabidopsis thaliana, UniProt P17597); test: Inhibition of wild type Arabidopsis thaliana acetohydroxyacid synthase
T1 sequence (P17597 whole entry): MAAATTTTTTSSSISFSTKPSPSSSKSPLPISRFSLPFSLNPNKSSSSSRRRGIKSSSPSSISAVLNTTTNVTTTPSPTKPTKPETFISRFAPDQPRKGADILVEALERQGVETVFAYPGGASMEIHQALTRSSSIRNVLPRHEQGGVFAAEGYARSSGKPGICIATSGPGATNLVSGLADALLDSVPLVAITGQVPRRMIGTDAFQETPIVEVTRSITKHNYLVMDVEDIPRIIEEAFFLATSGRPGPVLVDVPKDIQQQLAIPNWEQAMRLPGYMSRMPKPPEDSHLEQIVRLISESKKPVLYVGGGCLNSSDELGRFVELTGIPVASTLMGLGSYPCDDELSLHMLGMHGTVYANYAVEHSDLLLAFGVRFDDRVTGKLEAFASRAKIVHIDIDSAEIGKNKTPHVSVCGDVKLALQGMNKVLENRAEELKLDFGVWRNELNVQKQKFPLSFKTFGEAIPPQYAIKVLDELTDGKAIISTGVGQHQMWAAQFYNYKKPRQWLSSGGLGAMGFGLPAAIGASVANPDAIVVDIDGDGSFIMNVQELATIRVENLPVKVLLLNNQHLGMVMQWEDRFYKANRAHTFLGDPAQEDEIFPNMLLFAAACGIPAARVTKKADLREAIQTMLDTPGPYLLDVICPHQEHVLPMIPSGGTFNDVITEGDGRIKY

With COc1cc(OC)nc(Oc2cccc3c(C)nn(Cc4cccc(F)c4)c(=O)c23)n1 the inhibition of growth at 150 g/ha (Chenopodium album [1]) was < 50%, the inhibition of growth at 150 g/ha (Amaranthus retroflexus [2]) was < 50% and the inhibition of growth at 150 g/ha (Brassica juncea [3]) was < 50%. The inhibition of growth at 150 g/ha (Setaria viridis [4]) was < 50%, the inhibition of growth at 150 g/ha (Digitaria sanguinalis [5]) was < 50% and the inhibition of growth at 150 g/ha (Amaranthus retroflexus [6]) was < 50%. The inhibition of growth at 150 g/ha (Brassica juncea [7]) was < 50%, the inhibition of growth at 150 g/ha (Setaria viridis [8]) was < 50% and the inhibition of growth at 150 g/ha (Digitaria sanguinalis [9]) was < 50%. The inhibition of growth at 150 g/ha (Echinochloa crus-galli [10]) was < 50%, the inhibition of growth at 150 g/ha (Chenopodium album [11]) was < 50% and the inhibition of growth at 150 g/ha (Echinochloa crus-galli [12]) was < 50%. The Ki [13] was 1400 µM.
With COc1cc(OC)nc(Oc2cccc3c(C)nn(Cc4ccccc4Br)c(=O)c23)n1 the inhibition of growth at 150 g/ha (Chenopodium album [1]) was < 50%, the inhibition of growth at 150 g/ha (Amaranthus retroflexus [2]) was < 50% and the inhibition of growth at 150 g/ha (Brassica juncea [3]) was < 50%. For the same compound, the inhibition of growth at 150 g/ha (Setaria viridis [4]) was < 50%, the inhibition of growth at 150 g/ha (Digitaria sanguinalis [5]) was < 50% and the inhibition of growth at 150 g/ha (Amaranthus retroflexus [6]) was < 50%. The inhibition of growth at 150 g/ha (Brassica juncea [7]) was < 50%, the inhibition of growth at 150 g/ha (Setaria viridis [8]) was < 50% and the inhibition of growth at 150 g/ha (Digitaria sanguinalis [9]) was < 50%. The inhibition of growth at 150 g/ha (Echinochloa crus-galli [10]) was < 50%, the inhibition of growth at 150 g/ha (Chenopodium album [11]) was < 50% and the inhibition of growth at 150 g/ha (Echinochloa crus-galli [12]) was < 50%. The Ki [13] was 362 µM.
For COc1cc(OC)nc(Oc2cccc3c(C)nn(Cc4cccc(Br)c4)c(=O)c23)n1, the inhibition of growth at 150 g/ha (Chenopodium album [1]) was < 50%, the inhibition of growth at 150 g/ha (Amaranthus retroflexus [2]) was > 80% and the inhibition of growth at 150 g/ha (Brassica juncea [3]) was 50%. The inhibition of growth at 150 g/ha (Setaria viridis [4]) was 50%, the inhibition of growth at 150 g/ha (Digitaria sanguinalis [5]) was 50% and the inhibition of growth at 150 g/ha (Amaranthus retroflexus [6]) was < 50%. The inhibition of growth at 150 g/ha (Brassica juncea [7]) was < 50%, the inhibition of growth at 150 g/ha (Setaria viridis [8]) was < 50% and the inhibition of growth at 150 g/ha (Digitaria sanguinalis [9]) was < 50%. The inhibition of growth at 150 g/ha (Echinochloa crus-galli [10]) was 50%, the inhibition of growth at 150 g/ha (Chenopodium album [11]) was < 50% and the inhibition of growth at 150 g/ha (Echinochloa crus-galli [12]) was < 50%. The Ki [13] was 759 µM.
COc1cc(OC)nc(Oc2cccc3c(C)n[nH]c(=O)c23)n1 was tested, and the inhibition of growth at 150 g/ha (Chenopodium album [1]) was 50%, the inhibition of growth at 150 g/ha (Amaranthus retroflexus [2]) was > 80% and the inhibition of growth at 150 g/ha (Brassica juncea [3]) was < 50%. The inhibition of growth at 150 g/ha (Setaria viridis [4]) was > 80%, the inhibition of growth at 150 g/ha (Digitaria sanguinalis [5]) was > 80% and the inhibition of growth at 150 g/ha (Amaranthus retroflexus [6]) was < 50%. For the same compound, the inhibition of growth at 150 g/ha (Brassica juncea [7]) was < 50%, the inhibition of growth at 150 g/ha (Setaria viridis [8]) was < 50% and the inhibition of growth at 150 g/ha (Digitaria sanguinalis [9]) was < 50%. For the same compound, the inhibition of growth at 150 g/ha (Echinochloa crus-galli [10]) was > 80%, the inhibition of growth at 150 g/ha (Chenopodium album [11]) was < 50% and the inhibition of growth at 150 g/ha (Echinochloa crus-galli [12]) was < 50%. For the same compound, the Ki [13] was 789 µM.
C=CCn1nc(C)c2cccc(Oc3nc(OC)cc(OC)n3)c2c1=O was tested, and the inhibition of growth at 150 g/ha (Chenopodium album [1]) was 50%, the inhibition of growth at 150 g/ha (Amaranthus retroflexus [2]) was > 80% and the inhibition of growth at 150 g/ha (Brassica juncea [3]) was < 50%. The inhibition of growth at 150 g/ha (Setaria viridis [4]) was > 80%, the inhibition of growth at 150 g/ha (Digitaria sanguinalis [5]) was 50% and the inhibition of growth at 150 g/ha (Amaranthus retroflexus [6]) was < 50%. The inhibition of growth at 150 g/ha (Brassica juncea [7]) was < 50%, the inhibition of growth at 150 g/ha (Setaria viridis [8]) was < 50% and the inhibition of growth at 150 g/ha (Digitaria sanguinalis [9]) was < 50%. For the same compound, the inhibition of growth at 150 g/ha (Echinochloa crus-galli [10]) was > 80%, the inhibition of growth at 150 g/ha (Chenopodium album [11]) was < 50% and the inhibition of growth at 150 g/ha (Echinochloa crus-galli [12]) was < 50%. For the same compound, the Ki [13] was 5250 µM.
CCOC(=O)Cn1nc(C)c2cccc(Oc3nc(OC)cc(OC)n3)c2c1=O was tested, and the inhibition of growth at 150 g/ha (Chenopodium album [1]) was 50%, the inhibition of growth at 150 g/ha (Amaranthus retroflexus [2]) was > 80% and the inhibition of growth at 150 g/ha (Brassica juncea [3]) was < 50%. The inhibition of growth at 150 g/ha (Setaria viridis [4]) was > 80%, the inhibition of growth at 150 g/ha (Digitaria sanguinalis [5]) was 50% and the inhibition of growth at 150 g/ha (Amaranthus retroflexus [6]) was < 50%. The inhibition of growth at 150 g/ha (Brassica juncea [7]) was < 50%, the inhibition of growth at 150 g/ha (Setaria viridis [8]) was < 50% and the inhibition of growth at 150 g/ha (Digitaria sanguinalis [9]) was < 50%. For the same compound, the inhibition of growth at 150 g/ha (Echinochloa crus-galli [10]) was > 80%, the inhibition of growth at 150 g/ha (Chenopodium album [11]) was < 50% and the inhibition of growth at 150 g/ha (Echinochloa crus-galli [12]) was < 50%. It also gave a Ki [13] of 557 µM.
